The text below walks through data of ChEMBL document CHEMBL4613293, “Pyridobenzothiazolones Exert Potent Anti-Dengue Activity by Hampering Multiple Functions of NS5 Polymerase” (ACS Med Chem Lett, 2020).

The subject of data set [1] is dengue virus type 2. The experiment in a line: Inhibition of Dengue virus NS5 RNA-dependent RNA polymerase assessed as reduction in de novo initiation activity at 30 uM incubated for 1 hr relative to control. In a few lines:
(§1)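 Purified recombinant full-length DENV2 NS5 polymerase was tested in two formats: primer-independent (de novo initiation) and primer-dependent (elongation). Compound at a single 30 μM; % inhibition reported.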

Data set [2] has as its system dengue virus type 2. As to the kind of experiment: Inhibition of Dengue virus NS5 RNA-dependent RNA polymerase assessed as reduction in elongation activity at 30 uM incubated for 1 hr relative to control. In a few lines: as §1
Data set [3] is described as follows: Inhibition of Dengue virus NS5 RNA-dependent RNA polymerase assessed as reduction in elongation activity incubated for 1 hr. The arrangement: species or system dengue virus type 2. In a few lines:
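Elongation (primer-dependent) activity of purified recombinant full-length DENV2 NS5 was measured over a concentration series with fluorescence read-out. Compound-only wells corrected for autofluorescence. IC50 is 50% inhibition of elongation, average ± SD from one experiment in duplicate.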

Data set [4] is described as follows: Cytotoxicity against human HuH7 cells assessed as reduction in cell viability incubated for 48 hrs by CellTiter Glo Luminescent assay. In kind it is cell-based, Huh-7. In a few lines: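 HuH7 viability was read by CellTiter-Glo luminescence in parallel with the infection dose–response. CC50 is the concentration reducing viability by 50%.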
On the technique in general: In ATP-based viability assays light output follows the ATP content of the culture.

For data set [5], the system named is dengue virus type 2. The experiment in a line: Antiviral activity against Dengue virus 2 EDEN 3295 infected in human HuH7 cells assessed as reduction in virus replication incubated for 48 hrs by plaque reduction assay. The data set is classed as functional, organism-based. The conditions noted are these: EDEN 3295, Huh-7, 48 h. A digest of the protocol: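 DENV2 EDEN 3295 in human hepatoma HuH7 cells, treated 48 h. Infectious virus quantified by plaque assay. Dose–response from 0.01 to 100 μM after an initial 10 μM screen. EC50 is the concentration giving 50% inhibition of replication, reported as average ± SD of two independent experiments.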
In general terms: Plaques are areas of infected cells; plaque reduction assays count them against a control.

Data set [6] can be described thus: Selectivity index, ratio of CC50 for human HuH7 cells to EC50 for Dengue virus 2 EDEN 3295 infected in human HuH7 cells. The data set is classed as toxicity, cell-based. The conditions noted are these: read-out: Ratio CC50/EC50. A digest of the protocol:
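Selectivity index is CC50 (CellTiter-Glo, HuH7) divided by EC50 (plaque assay, DENV2 EDEN 3295, 48 h, HuH7).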

In another data set the test system is Zika virus. As to the kind of experiment: Antiviral activity against Zika virus H/PF/2013 infected in human HuH7 cells assessed as reduction in virus replication incubated for 24 hrs by plaque reduction assay. The data set is classed as functional, organism-based. Particulars: H/PF/2013, Huh-7, 24 h. In a few lines: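 ZIKV H/PF/2013 in HuH7 cells, treated 24 h. Titres read by plaque assay. EC50 is the concentration giving 50% inhibition of replication, reported as average ± SD of two independent experiments.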

Data set [7] can be described thus: Selectivity index, ratio of CC50 for human HuH7 cells to EC50 for Zika virus H/PF/2013 infected in human HuH7 cells. The data set is classed as toxicity, cell-based. The conditions noted are these: read-out: Ratio CC50/EC50. In a few lines:
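Selectivity index is CC50 (CellTiter-Glo, HuH7) divided by EC50 (plaque assay, ZIKV H/PF/2013, 24 h, HuH7).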

Data set [8] in a line: Inhibition of Dengue virus full length NS2b-NS3/NS5 interaction incubated for 1 hr by ELISA. A digest of the protocol: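 Competitive ELISA measuring DENV NS3–NS5 binding across compound concentrations. IC50 reported as average ± SD from one experiment in duplicate.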
On the technique in general: ELISA stands for enzyme-linked immunosorbent assay.

Another data set relates to dengue virus type 1. The experiment in a line: Antiviral activity against Dengue virus 1 infected in human HuH7 cells assessed as reduction in virus replication incubated for 48 hrs by plaque reduction assay. The data set is classed as functional, organism-based. The conditions noted are these: Huh-7, 48 h.
The subject of another data set is dengue virus type 3. As to the kind of experiment: Antiviral activity against Dengue virus 3 infected in human HuH7 cells assessed as reduction in virus replication incubated for 48 hrs by plaque reduction assay. In kind it is functional, organism-based. The conditions noted are these: Huh-7, 48 h.
In the next data set the test system is dengue virus type 4. As to the kind of experiment: Antiviral activity against Dengue virus 4 infected in human HuH7 cells assessed as reduction in virus replication incubated for 48 hrs by plaque reduction assay. In kind it is functional, organism-based. The conditions noted are these: Huh-7, 48 h.
The subject of data set [9] is dengue virus type 2. As to the kind of experiment: Antiviral activity against Dengue virus 2 EDEN 3295 infected in human HuH7 cells assessed as reduction in viral titer at 10 uM over 10 passage incubated for 72 hrs by resistance development assay relative to control. In kind it is functional. The conditions noted are these: EDEN 3295, Huh-7, 72 h. A digest of the protocol: (§2)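 Resistance selection: DENV2-infected HuH7 cells were passaged under rising compound concentrations, 72 h per passage, up to P10. P10 viruses (parental or resistant clone) were expanded in C6/36 insect cells. Susceptibility was then tested in HuH7 at a single 10 μM dose, read as viral titer reduction versus control. Two independent experiments in duplicate; average ± SD.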

Data set [10] has as its system dengue virus type 2. As to the kind of experiment: Antiviral activity against Dengue virus 2 EDEN 3295 clone 4_R infected in human HuH7 cells assessed as reduction in viral titer at 10 uM over 10 passage incubated for 72 hrs by resistance development assay relative to control. In kind it is functional. Particulars: EDEN 3295, Huh-7, 72 h. In a few lines:
as §2

The test system of data set [11] is dengue virus type 2. The experiment in a line: Antiviral activity against Dengue virus 2 EDEN 3295 infected in human HuH7 cells assessed as reduction in viral titer over 10 passages incubated for 72 hrs by resistance development assay. The conditions noted are these: EDEN 3295, Huh-7, 72 h. In kind it is functional, organism-based. A digest of the protocol:
(§3)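 Virus came from HuH7 serial passage under increasing compound concentrations (72 h each, to P10) and was expanded in C6/36 cells. P10 parental DENV2 or resistant-clone virus was then tested dose-dependently in HuH7 cells with 48 h compound treatment, measuring viral inhibition. Single experiment with duplicates.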

Data set [12] has as its system dengue virus type 2. The experiment in a line: Antiviral activity against Dengue virus 2 EDEN 3295 clone 4_R infected in human HuH7 cells assessed as reduction in viral titer over 10 passages incubated for 72 hrs by resistance development assay. The conditions noted are these: EDEN 3295, Huh-7, 72 h. The data set is classed as functional, organism-based. In a few lines:
as §3

The test system of data set [13] is dengue virus type 2. The experiment in a line: Inhibition of Dengue virus 2 NS5 assessed as reduction in NS5-3' UTR RNA at 25 uM incubated for 1 hr followed by 3' UTR RNA addition and measured after 20 mins by REMSA. In a few lines:
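RNA electrophoretic mobility shift with DENV NS5 at 1.28 μM and RNA at 0.16 μM (RNA/NS5 1:8), compound at 25 μM, 37 °C. Order of addition: compound, then NS5, then RNA. Band shift from complex formation scored on gel.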

By inhibition is commonly meant the drop in the measured response relative to a control, in per cent. As usually defined, the IC50 is the concentration that inhibits the measured activity by half. The CC50 is the concentration giving 50% cytotoxicity. The term EC50 denotes the concentration at which the effect is half-maximal.

Calls of active or inactive are those of the source. The calls are words filed in the database; no cut-off is given here. Where only a bound is given, the exact number is not on record here.

Turning to `O=C(N[C@@H](Cc1ccc(O)cc1)C(=O)O)c1cc(-c2ccccc2)c(=O)n2c1sc1ccc(OC3CCCCCC3)cc12`, the inhibition came to 30.5% in the data set with dengue virus type 2 [1] and 92.1% in the data set on dengue virus type 2 [2]. Further, the IC50 is 9.62 µM in data set [3] and 33.8 µM in [8]. The CC50 at 48 h in data set [4] amounted to 100 µM. In addition, the EC50 is 3.7 µM in the data set with dengue virus type 2 [5] and 1.6 µM in the data set on Zika virus. Moreover, the selectivity ratio was 30 in [6] and over 50 in data set [7].
`O=C(N[C@@H](Cc1ccc(O)cc1)C(=O)O)c1cc(-c2ccccc2)c(=O)n(-c2cccc(OC3CCCCC3)c2)c1`: the figures for the inhibition with dengue virus type 2 [1] and in the data set on dengue virus type 2 [2] were 36.4% and 72.1%, respectively. In addition, the IC50 in [3] was 81.3 µM.
In the case of `C#C[C@@]1(O)[C@H](O)[C@@H](CO)O[C@H]1n1ccc2c(N)ncnc21`, the CC50 at 48 h in data set [4] was 100 µM. Besides, the figures for the EC50 in the data set with dengue virus type 2 [5] and in the data set on Zika virus were 1 µM and 0.2 µM, respectively. Also, the selectivity ratio in data set [6] was 100; in [7], over 100.
Turning to `O=C(O)CCNC(=O)c1cc(-c2ccccc2)c(=O)n2c1sc1ccc(OC3CCCCC3)cc12`, the inhibition in the data set on dengue virus type 2 [2] was 77.6%. Further, the 50% inhibitory concentration (IC50) in data set [3] worked out at 37.8 µM; in data set [8] it was 23.7 µM. In addition, in data set [4], the CC50 at 48 h is over 100 µM. For the same compound, the concentration for a half-maximal effect (EC50) in the data set on dengue virus type 2 [5] came out at 3.5 µM; in the data set with Zika virus, 1 µM; in the data set with dengue virus type 1, 7 µM; in the data set with dengue virus type 3 it was 7.8 µM; in the data set on dengue virus type 4, 6.9 µM; in the data set on dengue virus type 2 [11], 5.3 µM. In addition, the EC50 with dengue virus type 2 [12] is 11.4 µM. The selectivity ratio was over 30 in data set [6] and over 100 in data set [7]. The inhibition at 10 µM in the data set with dengue virus type 2 [9] was 80%; in the data set on dengue virus type 2 [10], 20%. Moreover, the inhibition entry with dengue virus type 2 [13] is “Active”.
Turning to `O=C(N[C@@H](Cc1ccc(O)cc1)C(=O)O)c1cc(-c2ccccc2)c(=O)n2c1sc1ccc(OC3CCCCC3)cc12`, the inhibition in the data set with dengue virus type 2 [1] turned out to be 40.7%; with dengue virus type 2 [2] it was 93%. Besides, the IC50 in data set [3] is 9.16 µM; in [8] it was 42.4 µM. In addition, in [4], the CC50 at 48 h is over 100 µM. Further, the EC50 with dengue virus type 2 [5] was 2.1 µM; with Zika virus it was 0.4 µM; in the data set with dengue virus type 1, 2.8 µM; with dengue virus type 3, 2.8 µM; in the data set with dengue virus type 4, 1.7 µM. In addition, the selectivity ratio in [6] is over 50; in data set [7] it was over 100.
For `O=C(NCCO)c1cc(-c2ccccc2)c(=O)n2c1sc1ccc(OC3CCCCC3)cc12`, the inhibition in the data set with dengue virus type 2 [1] was determined as 10%; in the data set with dengue virus type 2 [2], 63.3%. Moreover, in [4], the CC50 at 48 h worked out at 86.3 µM. The concentration for a half-maximal effect (EC50) in the data set with dengue virus type 2 [5] turned out to be 1.9 µM; with Zika virus it was 1.8 µM. The selectivity ratio in data set [6] and in data set [7] was 43 each time.
`O=c1c(-c2ccccc2)ccc2sc3ccc(OC4CCCCC4)cc3n12`: the inhibition in the data set with dengue virus type 2 [2] is 6.3%. For the same compound, the inhibition entry in the data set with dengue virus type 2 [13] was “inactive”.
Regarding `O=C(N[C@@H](Cc1cccc(O)c1)C(=O)O)c1cc(-c2ccccc2)c(=O)n2c1sc1ccc(OC3CCCCC3)cc12`, the inhibition with dengue virus type 2 [1] came to 12.6%; in the data set on dengue virus type 2 [2] it was 94.1%. Further, the IC50 in data set [3] was 14.5 µM; in data set [8], 18.1 µM. Further, the CC50 at 48 h in [4] was over 100 µM. Moreover, the EC50 in the data set with dengue virus type 2 [5] turned out to be 2.9 µM; in the data set on Zika virus, 0.8 µM; in the data set with dengue virus type 1 it was 3.2 µM; with dengue virus type 3, 4.3 µM; with dengue virus type 4, 5.9 µM. The selectivity ratio is over 30 in data set [6] and over 100 in data set [7].
Regarding `O=C(NCc1ccccc1)c1cc(-c2ccccc2)c(=O)n2c1sc1ccc(OC3CCCCC3)cc12`, the inhibition with dengue virus type 2 [2] came out at 31.2%.
As for `O=C(N[C@@H](CO)C(=O)O)c1cc(-c2ccccc2)c(=O)n2c1sc1ccc(OC3CCCCC3)cc12`, the inhibition in the data set on dengue virus type 2 [1] worked out at 44.8%; with dengue virus type 2 [2], 97.5%. In addition, the IC50 in data set [3] worked out at 19.8 µM.
Regarding `Cn1cc(C(=O)N[C@@H](Cc2ccc(O)cc2)C(=O)O)cc(-c2ccccc2)c1=O`, the inhibition in the data set on dengue virus type 2 [1] was 35.6%; in the data set with dengue virus type 2 [2] it was 70.2%.
Regarding `O=C(NCc1ccc(O)cc1)c1cc(-c2ccccc2)c(=O)n2c1sc1ccc(OC3CCCCC3)cc12`, the inhibition in the data set on dengue virus type 2 [2] was 44.8%. The CC50 at 48 h in [4] is over 100 µM. Besides, the figures for the EC50 in the data set with dengue virus type 2 [5] and in the data set with Zika virus were 1.8 µM and 1 µM, respectively. For the same compound, the selectivity ratio in data set [6] was over 50; in [7], over 100. Also, in the data set on dengue virus type 2 [13], the inhibition entry is “inactive”.
